From ChEMBL document CHEMBL5335771, “Thioxanthenone-based derivatives as multitarget therapeutic leads for Alzheimer's disease” (Eur J Med Chem, 2023)

Tests used:
Acetylcholinesterase [1] = molecular target: Acetylcholinesterase (Electrophorus electricus, UniProt O42275); test: Inhibition of electric eel AChE using acetylthiocholine iodide as substrate preincubated for 20 mins followed by substrate addition by DTNB reagent based Ellman's method
Acetylcholinesterase [2] = molecular target: Acetylcholinesterase (Homo sapiens, UniProt P22303); test: Inhibition of human recombinant AChE using acetylthiocholine iodide as substrate preincubated for 20 mins followed by substrate addition by DTNB reagent based Ellman's method
Cholinesterase [3] = molecular target: Cholinesterase (Equus caballus, UniProt P81908); test: Inhibition of equine serum BChE using butyrylthiocholine iodide as substrate preincubated for 20 mins followed by substrate addition by DTNB reagent based Ellman's method; assay type: cell-free
[4] = molecular target: T1, Microtubule-associated protein tau (Homo sapiens, UniProt P10636); test: Inhibition of tau (unknown origin) aggregation expressed in Escherichia coli BL21 (DE3)
In short: (§1)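 E. coli BL21(DE3) carrying pTARA (T7 RNA polymerase under PBAD) and pRKT42 (four-repeat tau) grown at 37 °C in M9 with 0.5% glucose, antibiotics and 250 μM ThS to OD600 0.6. […] ThS fluorescence ex 430/em 485 nm, normalized to tau-expressing cells (100%) and non-expressing cells (0%); OD600 checked for growth.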

[5] = molecular target: Amyloid-beta precursor protein (Homo sapiens, UniProt P05067); test: Inhibition of amyloid beta 40 peptide (unknown origin) aggregation incubated for 2 hr by ThT fluorescence based spectrofluorimetric analysis
In short: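 Aβ40 peptide aggregation enhanced with 2% HFIP; thioflavin T fluorescence read-out; run in triplicate.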

Cholinesterase [6] = molecular target: Cholinesterase (Homo sapiens, UniProt P06276); test: Inhibition of human recombinant BChE using acetylthiocholine iodide as substrate preincubated for 20 mins followed by substrate addition by DTNB reagent based Ellman's method
In short: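 Human BChE was assayed by the Ellman spectrophotometric method. IC50 values are means of three independent experiments, each run in triplicate.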

[7] = molecular target: T1, Microtubule-associated protein tau; test: Inhibition of tau (unknown origin) aggregation expressed in Escherichia coli BL21 (DE3) at 10 uM relative to control; in short: as §1

T1 sequence (P10636 whole entry): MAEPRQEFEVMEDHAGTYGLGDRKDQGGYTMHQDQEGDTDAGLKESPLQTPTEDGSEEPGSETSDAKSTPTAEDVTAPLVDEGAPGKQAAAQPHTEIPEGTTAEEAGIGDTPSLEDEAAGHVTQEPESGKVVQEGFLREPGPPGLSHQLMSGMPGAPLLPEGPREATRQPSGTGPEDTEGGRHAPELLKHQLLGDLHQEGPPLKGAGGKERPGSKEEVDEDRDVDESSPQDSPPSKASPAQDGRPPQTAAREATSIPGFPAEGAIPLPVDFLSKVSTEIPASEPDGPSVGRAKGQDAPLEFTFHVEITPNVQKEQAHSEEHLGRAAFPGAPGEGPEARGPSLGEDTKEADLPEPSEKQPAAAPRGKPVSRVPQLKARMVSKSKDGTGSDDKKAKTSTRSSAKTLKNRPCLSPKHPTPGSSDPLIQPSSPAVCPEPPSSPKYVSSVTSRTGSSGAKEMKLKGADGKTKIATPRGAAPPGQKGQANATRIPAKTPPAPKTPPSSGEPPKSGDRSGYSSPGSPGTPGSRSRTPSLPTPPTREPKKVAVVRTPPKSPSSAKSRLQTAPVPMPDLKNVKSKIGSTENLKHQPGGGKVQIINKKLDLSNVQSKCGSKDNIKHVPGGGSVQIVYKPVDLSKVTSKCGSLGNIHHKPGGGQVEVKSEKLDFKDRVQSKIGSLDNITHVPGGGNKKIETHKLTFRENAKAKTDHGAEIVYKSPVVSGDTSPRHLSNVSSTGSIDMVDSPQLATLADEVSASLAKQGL
Chain of Amyloid-beta precursor protein (P05067 whole entry): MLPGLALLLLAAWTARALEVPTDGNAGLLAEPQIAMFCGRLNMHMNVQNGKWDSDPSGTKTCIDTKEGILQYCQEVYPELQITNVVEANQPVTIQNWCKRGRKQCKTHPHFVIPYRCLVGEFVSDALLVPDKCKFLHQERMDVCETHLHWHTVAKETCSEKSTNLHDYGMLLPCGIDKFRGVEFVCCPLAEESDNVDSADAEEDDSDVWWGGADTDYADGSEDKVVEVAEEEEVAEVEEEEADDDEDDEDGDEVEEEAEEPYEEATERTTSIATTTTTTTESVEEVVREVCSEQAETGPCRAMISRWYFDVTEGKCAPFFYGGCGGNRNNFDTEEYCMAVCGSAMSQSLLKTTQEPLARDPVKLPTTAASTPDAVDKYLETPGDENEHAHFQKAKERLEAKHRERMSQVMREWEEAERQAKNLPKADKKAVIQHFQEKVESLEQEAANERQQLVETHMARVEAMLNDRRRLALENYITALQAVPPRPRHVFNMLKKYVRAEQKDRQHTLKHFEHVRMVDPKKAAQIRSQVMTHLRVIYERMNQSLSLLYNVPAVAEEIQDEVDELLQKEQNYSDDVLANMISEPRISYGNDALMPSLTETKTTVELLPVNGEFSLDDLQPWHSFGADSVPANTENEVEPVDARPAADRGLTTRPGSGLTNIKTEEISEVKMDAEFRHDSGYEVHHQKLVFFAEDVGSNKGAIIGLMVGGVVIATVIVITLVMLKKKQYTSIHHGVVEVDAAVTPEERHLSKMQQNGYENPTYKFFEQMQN
Chain of Cholinesterase (Homo sapiens, UniProt P06276) (P06276 whole entry): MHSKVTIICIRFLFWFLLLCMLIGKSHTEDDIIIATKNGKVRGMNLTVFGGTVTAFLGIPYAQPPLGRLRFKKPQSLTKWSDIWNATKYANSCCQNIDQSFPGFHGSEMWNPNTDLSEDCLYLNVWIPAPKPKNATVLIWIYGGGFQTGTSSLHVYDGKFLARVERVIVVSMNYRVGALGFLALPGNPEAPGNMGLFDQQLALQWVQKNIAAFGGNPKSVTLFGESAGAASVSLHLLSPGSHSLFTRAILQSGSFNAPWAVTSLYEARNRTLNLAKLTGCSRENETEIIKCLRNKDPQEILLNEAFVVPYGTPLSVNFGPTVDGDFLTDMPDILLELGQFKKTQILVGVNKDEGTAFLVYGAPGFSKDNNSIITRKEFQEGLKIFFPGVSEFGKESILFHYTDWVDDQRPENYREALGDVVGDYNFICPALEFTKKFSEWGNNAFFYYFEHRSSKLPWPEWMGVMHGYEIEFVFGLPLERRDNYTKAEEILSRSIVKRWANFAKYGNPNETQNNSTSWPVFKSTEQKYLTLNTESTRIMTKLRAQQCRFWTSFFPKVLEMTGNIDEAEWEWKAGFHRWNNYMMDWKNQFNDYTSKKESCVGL
Chain of Acetylcholinesterase (Homo sapiens, UniProt P22303) (P22303 whole entry): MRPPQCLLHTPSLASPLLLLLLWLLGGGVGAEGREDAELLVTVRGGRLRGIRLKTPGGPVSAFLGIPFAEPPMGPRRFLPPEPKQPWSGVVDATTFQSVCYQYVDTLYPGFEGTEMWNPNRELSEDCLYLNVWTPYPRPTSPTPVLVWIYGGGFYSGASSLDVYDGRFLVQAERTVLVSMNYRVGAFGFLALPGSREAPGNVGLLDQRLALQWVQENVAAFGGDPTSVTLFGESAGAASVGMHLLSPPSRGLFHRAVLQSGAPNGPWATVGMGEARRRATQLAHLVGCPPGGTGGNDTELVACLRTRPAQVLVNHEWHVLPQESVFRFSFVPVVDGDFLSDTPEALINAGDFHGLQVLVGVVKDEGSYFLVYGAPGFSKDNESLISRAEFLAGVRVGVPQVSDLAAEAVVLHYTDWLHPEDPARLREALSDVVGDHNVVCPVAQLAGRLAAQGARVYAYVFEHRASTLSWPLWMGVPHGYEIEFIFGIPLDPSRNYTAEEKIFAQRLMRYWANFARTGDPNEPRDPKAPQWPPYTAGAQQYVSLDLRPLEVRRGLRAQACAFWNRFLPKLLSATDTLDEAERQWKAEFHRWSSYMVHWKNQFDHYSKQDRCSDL
Chain of Cholinesterase (Equus caballus, UniProt P81908) (P81908 whole entry): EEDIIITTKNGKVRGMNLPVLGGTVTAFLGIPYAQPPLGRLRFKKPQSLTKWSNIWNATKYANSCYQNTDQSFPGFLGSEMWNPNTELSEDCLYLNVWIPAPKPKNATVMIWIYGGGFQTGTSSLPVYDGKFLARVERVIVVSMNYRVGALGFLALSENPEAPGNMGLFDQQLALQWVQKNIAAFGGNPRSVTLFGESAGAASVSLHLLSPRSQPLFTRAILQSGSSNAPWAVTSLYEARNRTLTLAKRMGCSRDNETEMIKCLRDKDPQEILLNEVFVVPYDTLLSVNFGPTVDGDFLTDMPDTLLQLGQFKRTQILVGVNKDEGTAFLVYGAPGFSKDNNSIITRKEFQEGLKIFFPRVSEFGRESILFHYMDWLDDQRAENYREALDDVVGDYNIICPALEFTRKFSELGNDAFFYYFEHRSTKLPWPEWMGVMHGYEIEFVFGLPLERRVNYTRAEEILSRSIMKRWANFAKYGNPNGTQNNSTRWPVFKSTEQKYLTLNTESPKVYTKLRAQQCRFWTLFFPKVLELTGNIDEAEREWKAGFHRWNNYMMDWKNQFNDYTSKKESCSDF
Chain of Acetylcholinesterase (Electrophorus electricus, UniProt O42275) (O42275 whole entry): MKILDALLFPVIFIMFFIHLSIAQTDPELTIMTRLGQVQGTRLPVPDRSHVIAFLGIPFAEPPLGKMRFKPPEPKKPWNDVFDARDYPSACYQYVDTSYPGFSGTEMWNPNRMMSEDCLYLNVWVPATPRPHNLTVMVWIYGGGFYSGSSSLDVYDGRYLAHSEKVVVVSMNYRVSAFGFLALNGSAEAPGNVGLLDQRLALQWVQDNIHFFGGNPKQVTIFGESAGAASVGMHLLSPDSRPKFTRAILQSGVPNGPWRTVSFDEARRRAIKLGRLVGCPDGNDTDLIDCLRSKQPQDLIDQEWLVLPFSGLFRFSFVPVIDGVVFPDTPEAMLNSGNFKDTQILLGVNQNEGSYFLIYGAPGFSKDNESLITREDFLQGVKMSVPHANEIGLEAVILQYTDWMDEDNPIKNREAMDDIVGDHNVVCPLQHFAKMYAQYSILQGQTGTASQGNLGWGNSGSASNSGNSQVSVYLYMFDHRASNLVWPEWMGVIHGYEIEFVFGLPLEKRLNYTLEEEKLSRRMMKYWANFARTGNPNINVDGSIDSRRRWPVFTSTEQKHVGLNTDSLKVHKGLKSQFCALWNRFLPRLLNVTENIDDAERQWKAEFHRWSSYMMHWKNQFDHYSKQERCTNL

IC50 [5] [µM]	inhibition [7] [%]	Compound	IC50 (Acetylcholinesterase [1]) [µM]	IC50 (Acetylcholinesterase [2]) [µM]	IC50 (Cholinesterase [3]) [µM]	IC50 [4] [µM]	IC50 (Cholinesterase [6]) [µM]
48	35	Cc1ccc(NC[C@@H]2CCCN3CCCC[C@H]23)c2c(=O)c3ccccc3oc12					
4.3	26	Cc1ccc(NCCC[C@@H]2CCCN3CCCC[C@H]23)c2c(=O)c3ccccc3sc12					
11	32	COc1ccc2sc3c([N+](=O)[O-])ccc(NC[C@@H]4CCCN5CCCC[C@H]45)c3c(=O)c2c1					
5.9		Cc1ccc(NC[C@@H]2CCCN3CCCC[C@H]23)c2c(=O)c3cc(O)ccc3sc12				9.1	
14		Nc1ccc(NC[C@@H]2CCCN3CCCC[C@H]23)c2c(=O)c3ccccc3sc12				8.6	

Further lines, the compound ahead of its results:

Compound	IC50 [5] [µM]	inhibition [7] [%]	IC50 (Acetylcholinesterase [1]) [µM]	IC50 (Acetylcholinesterase [2]) [µM]	IC50 (Cholinesterase [3]) [µM]	IC50 [4] [µM]	IC50 (Cholinesterase [6]) [µM]
Cc1ccc(NCCC[C@@H]2CCCN3CCCC[C@H]23)c2c(=O)c3ccccc3oc12	13		0.14	8.81	0.37	23	0.3
COc1ccc2sc3c(C)ccc(NCC[C@@H]4CCCN5CCCC[C@H]45)c3c(=O)c2c1	2.4		5.1	3.59	0.14	14	0.71
Cc1ccc(NCCCSC[C@@H]2CCCN3CCCC[C@H]23)c2c(=O)c3ccccc3sc12	4.3		0.18	7.84	0.088	20	0.007
COc1ccc2sc3c(N)ccc(NCC[C@@H]4CCCN5CCCC[C@H]45)c3c(=O)c2c1	13	33	1.9	2.4	0.15		0.99
CCCN(SC[C@H]1CCCN2CCCC[C@H]12)C1=C(Cl)C(=O)c2ccccc2C1=O	61						
